From ChEMBL document CHEMBL1136807, “CC-1065 analogues bearing different DNA-binding subunits: synthesis, antitumor activity, and preliminary toxicity study” (J Med Chem, 2003) come the findings set out here.

As a reminder, the IC50 is the point on the concentration scale where inhibition reaches its midpoint. Read a high IC50 as weaker potency in that assay. By ILS is commonly meant the gain in survival time of treated over control animals, in per cent.

For assay [1], the system named is L1210. In words: Compound was tested in vitro against L1210 leukemia cells. It counts as functional, cell-based. The settings on record: Mus musculus. A digest of the protocol:
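L1210 murine leukemia cells exposed to drug for 48 h; IC50 reported in nM.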

In assay [2] the test system is Mus musculus. Description: Days until first mouse died treated with 1000 […] compound. Type of assay: functional. A digest of the protocol:
(§1)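 Delayed-toxicity study in non-tumor-bearing BDF1 mice: single ip dose given on day 0, then animals observed for up to 180 days. Recorded the day the first mouse died and the number of mice alive on day 180, with 6–8 mice per group.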

Assay [3] concerns Mus musculus. In words: Increase in life span of mice bearing L1210 leukemia after administration of 500 […] compound. It counts as functional. A digest of the protocol: (§2)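 In vivo antitumor test in mice bearing L1210 leukemia, read out as increase in life span (ILS). Body weight was monitored. The optimal dose was defined as the dose giving the best antitumor efficacy with body weight loss ≤15%.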

Assay [4] concerns Mus musculus. Description: Increase in life span of mice bearing L1210 leukemia after administration of 1000 […] compound. It counts as functional. A digest of the protocol: as §2
Assay [5] relates to Mus musculus. Description: Increase in life span of mice bearing L1210 leukemia after administration of 250 […] compound. Type of assay: functional. A digest of the protocol:
as §2

In assay [6] the test system is Mus musculus. Description: Number of mice bearing L1210 leukemia that survived after 30 days, after administration of 1000 […] compound. It counts as functional. In short, it runs like this: as §2
Assay [7] concerns Mus musculus. Description: Number of mice bearing L1210 leukemia that survived after 30 days, after administration of 250 […] compound. It counts as functional. In short, it runs like this: as §2
For assay [8], the system named is Mus musculus. In words: Number of mice surviving on day 180 treated with 2000 […] compound; 0/6. Type of assay: functional, organism-based.
The test system of assay [9] is Mus musculus. In words: Days until first mouse died treated with 2000 […] compound. It counts as functional. A digest of the protocol:
as §1

For assay [10], the system named is Mus musculus. Description: Weight change in mice bearing L1210 leukemia after administration of 250 […] compound. Type of assay: functional.
The subject of assay [11] is Mus musculus. In words: Weight change in mice bearing L1210 leukemia after administration of 500 […] compound. Type of assay: functional.
Assay [12] deals with Mus musculus. In words: Weight change in mice bearing L1210 leukemia after administration of 1000 […] compound. Type of assay: functional.
The test system of assay [13] is Mus musculus. Description: Number of mice bearing L1210 leukemia that survived after 30 days, after administration of 500 µg/kg compound.
Assay [14] deals with Mus musculus. Description: Days until first mouse died treated with 100 […] compound; no death. Type of assay: functional, organism-based.
Assay [15] relates to Mus musculus. In words: Increase in life span of mice bearing L1210 leukemia after administration of 67 […] compound. It counts as functional. In short, it runs like this: as §2
The subject of assay [16] is Mus musculus. In words: Increase in life span of mice bearing L1210 leukemia after administration of 30 […] compound. Type of assay: functional. In short, it runs like this:
as §2

Assay [17] concerns Mus musculus. Description: Increase in life span of mice bearing L1210 leukemia after administration of 45 […] compound. Type of assay: functional. In short, it runs like this:
as §2

In assay [18] the test system is Mus musculus. In words: Number of mice bearing L1210 leukemia that survived after 30 days, after administration of 67 […] compound. It counts as functional. A digest of the protocol: as §2
Assay [19] concerns Mus musculus. In words: Number of mice surviving on day 180 treated with 100 […] compound; 7/7. It counts as functional, organism-based.
For assay [20], the system named is Mus musculus. Description: Weight change in mice bearing L1210 leukemia after administration of 30 […] compound. It counts as functional.
Assay [21] has as its system Mus musculus. Description: Weight change in mice bearing L1210 leukemia after administration of 45 […] compound. Type of assay: functional.
The subject of assay [22] is Mus musculus. In words: Weight change in mice bearing L1210 leukemia after administration of 67 […] compound. It counts as functional.
Assay [23] has as its system Mus musculus. In words: Number of mice bearing L1210 leukemia that survived after 30 days, after administration of 30 ug/kg compound.
Assay [24] has as its system Mus musculus. Description: Number of mice bearing L1210 leukemia that survived after 30 days, after administration of 45 µg/kg compound.
In assay [25] the test system is Mus musculus. In words: Increase in life span of mice bearing L1210 leukemia after administration of 100 […] compound. Type of assay: functional. In short, it runs like this:
as §2

Assay [26] deals with Mus musculus. Description: Number of mice bearing L1210 leukemia that survived after 30 days, after administration of 100 […] compound. Type of assay: functional. In short, it runs like this: as §2
In assay [27] the test system is Mus musculus. Description: Number of mice surviving on day 180 treated with 100 […] compound; 8/8. Type of assay: functional, organism-based.
In assay [28] the test system is Mus musculus. Description: Weight change in mice bearing L1210 leukemia after administration of 100 […] compound. It counts as functional.
Assay [29] relates to Mus musculus. Description: Days until first mouse died treated with 100 […] compound. Type of assay: functional. In short, it runs like this:
as §1

The subject of assay [30] is Mus musculus. Description: Increase in life span of mice bearing L1210 leukemia after administration of 70 […] compound; toxic. Type of assay: functional, organism-based. Set-up: dose 70 […].
The subject of assay [31] is Mus musculus. In words: Increase in life span of mice bearing L1210 leukemia after administration of 25 […] compound. Type of assay: functional. A digest of the protocol: as §2
The test system of assay [32] is Mus musculus. In words: Increase in life span of mice bearing L1210 leukemia after administration of 42 […] compound. It counts as functional. A digest of the protocol: as §2
The subject of assay [33] is Mus musculus. In words: Number of mice bearing L1210 leukemia that survived after 30 days, after administration of 25 […] compound. It counts as functional. In short, it runs like this:
as §2

The subject of assay [34] is Mus musculus. Description: Number of mice bearing L1210 leukemia that survived after 30 days, after administration of 70 […] compound. Type of assay: functional. A digest of the protocol: as §2
The subject of assay [35] is Mus musculus. In words: Number of mice surviving on day 180 treated with 100 […] compound; 4/8. Type of assay: functional, organism-based.
Assay [36] concerns Mus musculus. Description: Weight change in mice bearing L1210 leukemia after administration of 25 […] compound. Type of assay: functional.
Assay [37] deals with Mus musculus. In words: Weight change in mice bearing L1210 leukemia after administration of 42 […] compound. It counts as functional.
Assay [38] deals with Mus musculus. Description: Weight change in mice bearing L1210 leukemia after administration of 70 […] compound. Type of assay: functional.
Assay [39] concerns Mus musculus. In words: Number of mice bearing L1210 leukemia that survived after 30 days, after administration of 42 µg/kg compound.
In assay [40] the test system is Mus musculus. In words: Increase in life span of mice bearing L1210 leukemia after administration of 70 mg/kg compound. Type of assay: functional. In short, it runs like this:
as §2

The subject of assay [41] is Mus musculus. Description: Number of mice surviving on day 180 treated with 100 […] compound; 2/8. Type of assay: functional, organism-based. A digest of the protocol:
as §1

Compound `CC(=O)Nc1cc(C(=O)Nc2cc(C(=O)N3CC(CCl)c4c3cc(O)c3ccccc43)n(C)c2)n(C)c1` (racemic) displayed an IC50 in assay [1] of 44 nM. Moreover, the Days in assay [2] turned out to be 60. In assay [3], this compound came in with an ILS at 500 mg/kg of 31%. Further, the ILS at 1000 mg/kg in assay [4] worked out at 77%. The compound further came in with an ILS at 250 mg/kg in [5] of 31%. For the same compound, the Survivors in [6], in assay [7] and in assay [13] was 0 each time. Further, in assay [8], the No. of mice entry is on record as “Mice surviving 0/6”. The Days until first death in assay [9] came to 29 days. Further, the results for the Weight change in [10], in assay [11] and in [12] were 7%, 5% and -6%, respectively.

Consider `O=C(Nc1ccc2[nH]c(C(=O)N3CC(CCl)c4c3cc(O)c3ccccc43)cc2c1)c1cc2cc(F)ccc2o1` (racemic), for which it took 0.85 nM to reach half-maximal inhibition in assay [1] (IC50). For the same compound, in assay [14], the Days result was “No death”. The compound further displayed an ILS at 67 mg/kg in [15] of 147%. The ILS at 30 mg/kg in assay [16] worked out at 67%. In assay [17], this compound showed an ILS at 45 mg/kg of 107%. In addition, the Survivors in assay [18], in assay [23] and in assay [24] was 0 throughout. The No. of mice result in [19] was “Mice surviving 7/7”. Moreover, the results for the Weight change in assay [20], in [21] and in [22] were 5%, 5% and 0%, respectively.

Turning to `O=C(Nc1ccc2[nH]c(C(=O)N3CC(CCl)c4c3cc(O)c3ccccc43)cc2c1)c1cc2cc(F)ccc2[nH]1` (racemic), the IC50 in [1] amounted to 0.29 nM. Besides, the ILS at 100 mg/kg in assay [25] was found to be 158%. Further, the Days entry in assay [14] was “No death”. In addition, in assay [15], the ILS at 67 mg/kg was 160%. In addition, the ILS at 45 mg/kg in assay [17] amounted to 137%. Further, the Survivors in assay [26], in assay [18] and in assay [24] was 0 throughout. Moreover, the No. of mice entry in [27] is on record as “Mice surviving 8/8”. The Weight change in [28] is on record as -7%; in assay [21] it was 2%; in assay [22] it was -2%.

Regarding `CC(=O)Nc1ccc2oc(C(=O)Nc3ccc4[nH]c(C(=O)N5CC(CCl)c6c5cc(O)c5ccccc65)cc4c3)cc2c1` (racemic), in [1], the IC50 stood at 1.2 nM.

In assay [1], `CC(=O)Nc1ccc2oc(C(=O)Nc3ccc4[nH]c(C(=O)N5C[C@@H](CCl)c6c5cc(O)c5ccccc65)cc4c3)cc2c1` registered an IC50 of 0.65 nM. The same compound returned a Days in assay [29] of 8. Further, in [30], the ILS result was “Toxic”. The ILS at 25 mg/kg in assay [31] was 120%. The compound also came in with an ILS at 42 mg/kg in assay [32] of 67%. Also, the figures for the Survivors in assay [33], in [34] and in [39] were 1, 0 and 0, respectively. Also, the No. of mice entry in assay [35] is listed as “Mice surviving 4/8”. In addition, the Weight change in [36] was 12%; in [37] it was -7%; in assay [38] it was -18%.

On to `CC(=O)Nc1ccc2[nH]c(C(=O)Nc3ccc4[nH]c(C(=O)N5C[C@@H](CCl)c6c5cc(O)c5ccccc65)cc4c3)cc2c1`, for which the IC50 in assay [1] was 1.2 nM. The compound also gave a Days in assay [29] of 49. This compound came in with an ILS in [40] of 80%. Also, the ILS at 25 mg/kg in assay [31] was found to be 173%. Further, in assay [32], the ILS at 42 mg/kg amounted to 133%. The Survivors in assay [33] amounted to 1; in [34], 0; in assay [39], 0. In addition, in assay [41], the No. of mice result is on record as “Mice surviving 2/8”. In addition, the figures for the Weight change in [36], in [37] and in [38] were 7%, 5% and -6%, respectively.
